RBBP9 inh = human RBBP9 hydrolase inhibition; recombinant RBBP9, FP-Rh probe fluorescence polarization; 0.2% of 220,000 active; O75884; inhibition, % at 7.94 µM;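 active means inhibition above the campaign mean of all tested compounds plus 3 SD, cut at about 14% in these data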
Target sequence (O75884 whole entry, looked up): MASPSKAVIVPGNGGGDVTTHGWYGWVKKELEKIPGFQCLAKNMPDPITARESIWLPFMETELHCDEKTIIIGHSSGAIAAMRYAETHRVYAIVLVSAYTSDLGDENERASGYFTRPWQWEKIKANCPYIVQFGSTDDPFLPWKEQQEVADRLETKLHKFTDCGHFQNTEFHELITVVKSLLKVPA
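Controls: DMSO-treated enzyme wells and wells lacking RBBP9 | Material: RBBP9 protein | Technique: Fluorescence polarization | Replication: Single well per compound, no replicates | Buffer or medium: Tris-NaCl-Pluronic buffer, pH 8.0 | Timing: 30 min compound preincubation, 45 min probe labeling, 25 °C | Read-out basis: Percent inhibition from mP, scaled between DMSO and no-protein wells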
PfM18AAP inh = blocks P. falciparum M18 aspartyl aminopeptidase; 1.2% of 290,000 active; inhibition, % at 7.35 µM; AID 1822; recombinant PfM18AAP, H-Glu-NHMec fluorogenic cleavage;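 active means inhibition above the campaign mean inhibition over all tested compounds plus 3 SD, cut at about 28% in these data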
Wee1 degr inh = inhibitors of human Wee1 degradation | HeLa Luc-Wee1K328M stability, luciferase luminescence; 100% = proteasome inhibitor MG132 effect | reporter increase, % at 5 µM | 1.2% of 220,000 active;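 active means activation above the mean of all tested compounds plus 3 SD, set per screening run, cut at about 8.8% in these data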;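 further: cells exposed to compound for 20 h before luminescence read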
zVAD death inh = L929 zVAD cell death inhibition; AID 1377; L929 zVAD necroptosis rescue, ATP luminescence, 24 h; with zVAD 60 µM; 0.38% of 220,000 active; viability rescue, % at 10 µM;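 active means activation, scaled between plate controls, above about 75%, limit read from the data; inactive means activation under that limit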
TNF necrop inh = blocks TNF-alpha induced death of Jurkat FADD-/- cells; Jurkat FADD-/- TNF necroptosis rescue, ATP luminescence, 24 h; 0 = TNF only, 100 = no-TNF cells; activation (protection from cell death), % at 10 µM; 0.068% of 220,000 active; AID 463075;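 active means activation, meaning protection from cell death, of at least 50% relative to plate controls; inactive means activation below 50%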;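 further: necroptosis triggered by 40 ng/mL TNF-alpha added together with compound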
p97 ATPase inh = human p97 ATPase inhibition; P55072; recombinant p97 ATPase, Kinase-Glo ATP luminescence, 3 h; inhibition, % at 8 µM; 0.42% of 220,000 active; AID 1481; in the data active means inhibition above about 15%
p97 confirm = confirmation of human p97 ATPase inhibitors | shares compounds with p97 ATPase inh | recombinant p97 ATPase, Kinase-Glo ATP luminescence | inhibition, % at 8 µM | 44% of 760 active | AID 1517;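 active means percent inhibition of p97 ATPase above a set limit, the primary screen's mean plus 3 SD, cut at about 15% in these data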
Numbers stand for hits; i = inactive; nt = not tested or not shown. The list is not random: actives were taken first. Their share in the collection is about 2.7%.

SMILES | RBBP9 inh | PfM18AAP inh | Wee1 degr inh | zVAD death inh | TNF necrop inh | p97 ATPase inh | p97 confirm
Cc1nc(NC(=O)c2ccccc2)sc1-c1csc(Nc2ccc(C(=O)O)cc2)n1 | i | i | i | i | i | 15 | 15
NC(=S)NNc1cccc2cccnc12 | i | i | i | i | i | 16 | i
CCOC(=O)C1=C(c2ccccc2)NC(N)=NC1c1ccc(OCc2ccc(C(=O)OC)cc2)cc1 (centres undefined) | i | i | i | i | i | 32.9 | 34.6
CCN(CC(=O)Nc1ccc(N2CCOCC2)cc1)CC(=O)NC(C)(C)C | i | i | i | i | i | i | nt
Cc1ccc(C(=O)NCC(=O)OCC(=O)N2CCCc3ccccc32)cc1 | i | i | i | i | i | i | nt
CC1CCCC(NCC(O)COC(c2ccc(F)cc2)c2ccc(F)cc2)C1C (centres undefined) | i | i | i | i | i | 15.2 | i
Cc1cc(C(=O)Nc2ccncc2)ccc1[N+](=O)[O-] | nt | i | nt | nt | nt | nt | nt
C#CCOCCOCCOCCNc1nc(N2CCN(C(=O)C(Cc3cc4ccccc4[nH]3)n3cc(C(N)Cc4ccc(O)cc4)nn3)CC2)nc(N2CCN(C(=O)C(Cc3cc4ccccc4[nH]3)n3cc(C(N)Cc4ccc(O)cc4)nn3)CC2)n1 (centres undefined) | i | i | i | i | i | 21.6 | 26.3
COc1ccc(/C=N/NC(=O)c2ccc(N)cc2)cc1Cn1cc([N+](=O)[O-])cn1 | i | i | i | i | i | 20 | i
N#Cc1c(NC(=O)c2ccc(Br)o2)n(-c2ccccc2)c2nc3ccccc3nc12 | i | i | i | i | i | 46.6 | 41.0
CCOc1ccccc1CN1C(=O)c2ccccc2C1C(=O)NC(C)CC (centres undefined) | i | i | i | i | i | 19 | i
O=C(/C=C/c1cn(CC(O)CN2CCCCC2)c2ccccc12)c1ccccc1 (centres undefined) | i | i | i | i | i | i | nt
CN(CCC#N)C(=O)CSc1nc2scc(-c3ccccc3)c2c(=O)[nH]1 | i | i | i | i | i | 16 | i
Nc1nc(-c2ccc(Oc3ccccc3)cc2)c(CC(=O)O)s1 | nt | i | nt | nt | nt | nt | nt
CN1c2ccccc2C(C)(C)C12C=Nc1c(cc(N3CCOCC3)c3ccccc13)O2 (centres undefined) | i | i | i | i | i | 29 | i
CCC(C)n1c(NC(=O)c2ccccc2)c(C#N)c2nc3ccccc3nc21 (centres undefined) | i | i | i | i | i | 27.0 | i
O=C(NCc1ccccn1)c1n[nH]c(=O)c2ccccc12 | i | i | i | i | i | i | nt
Nc1c(C(=O)Nc2ccccc2)sc2nc(-c3ccco3)ccc12 | i | i | i | i | i | 18.5 | 17.8
COCC(=O)N(CCc1ccc(OC)c(OC)c1)Cc1nc2ccccc2c(=O)[nH]1 | i | i | i | i | i | 16.4 | i
COC(=O)C(Cc1ccc(O)cc1)NC(=O)C(C)NC(=O)c1ccc(C(C)(C)C)cc1 (centres undefined) | nt | i | nt | nt | nt | nt | nt
CCC(=O)Nc1ccc(Br)c(Cl)c1 | i | i | i | i | i | 16.3 | i
CCOC(=O)c1[nH]c2ccc(Br)cc2c1NC(=O)CCN1CCC(C(=O)OCC)CC1 | i | i | i | i | i | 18 | 16
Cc1ccc2c(c1)C1C=CCC1C(C(=O)O)N2 (centres undefined) | i | i | i | nt | i | i | nt
O=C(COc1ccccc1)NC1CCCCCCC1 | nt | i | nt | nt | nt | nt | nt
CCOC(=O)c1[nH]c2ccc(Br)cc2c1NC(=O)CCN1CCCCC1 | i | i | i | i | i | 22 | i
SMILES | RBBP9 inh | PfM18AAP inh | Wee1 degr inh | zVAD death inh | TNF necrop inh | p97 ATPase inh | p97 confirm
Cc1cccc(OCC(=O)NCCCNC(=O)c2cnccn2)c1 | nt | i | nt | nt | nt | nt | nt
O=c1c(OC2OC(CO)C(O)C(O)C2OC2OC(CO)C(O)C(O)C2OC2OC(CO)C(O)C(O)C2O)c(-c2ccc(O)c(O)c2)oc2cc(O)cc(O)c12 (centres undefined) | nt | nt | nt | i | i | nt | nt
O=c1c(O)cccc2cc(O)c(O)c(O)c12 | i | 48 | i | i | i | 38 | 45
Clc1ccccc1-c1nnc(-c2cccnc2)o1 | nt | i | nt | nt | nt | nt | nt
O=[N+]([O-])c1ccc(C(O)C(CO)NC(=S)Nc2ccccc2)cc1 (centres undefined) | i | i | i | i | i | 16 | i
CC(=O)N(/N=C1\Sc2ccccc2C1=O)c1cccc(C)c1 | i | i | i | i | i | 15.0 | 24.2
CC(C(=O)Nc1ccc2c(c1)OCO2)N1CCN(C)CC1 (centres undefined) | i | i | i | i | i | 22 | i
O=S(=O)(Nc1cc2nc3ccccc3nc2n1Cc1ccccc1)c1ccc(Cl)cc1 | i | 28 | i | i | i | 31 | 43
NNC(=O)c1cc2c(s1)CCCCCC2 | i | i | i | i | i | i | nt
CC(C)N(C(=O)COC(=O)[C@H](C)NC(N)=O)c1ccccc1 | i | i | i | i | i | 15 | i
Cn1c2ccccc2c(=O)c2c(=O)n(Cc3ccco3)c(-c3ccc(F)cc3)nc21 | i | i | i | i | i | 46.3 | 17.4
CC1=NN(c2ccc(N)cc2)C(=O)C1 | i | i | i | i | i | i | nt
CCOC(=O)c1[nH]c2ccc(Br)cc2c1NC(=O)CCN1CCN(C(=O)OCC)CC1 | i | i | i | i | i | i | nt
CCCn1nc(NC(=O)c2cccs2)c2cc3cccc(C)c3nc21 | i | i | i | i | i | i | nt
COc1cccc(CNC(=O)CN2C(=O)CSc3ccc(S(=O)(=O)N4CCCC4)cc32)c1 | i | i | i | i | i | i | nt
O=C(NN1CCN(Cc2ccccc2Cl)CC1)c1ccc(Br)cc1 | i | i | i | i | i | i | nt

Screens deposited in PubChem BioAssay by several laboratories.
